Data: ChEMBL document CHEMBL4396899, “Synthesis of N-hydroxycinnamoyl amide derivatives and evaluation of their anti-oxidative and anti-tyrosinase activities” (Bioorg Med Chem, 2019)
Calls of active or inactive are those of the source. The calls are words filed in the database; no cut-off is given here.

What was measured:
[1] = Antioxidant activity assessed as DPPH free radical scavenging activity incubated for 30 mins in dark condition by spectrophotometric analysis; type: functional
Method in brief: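 Test samples dissolved in absolute ethanol at a range of concentrations; 1 mL mixed with 1 mL 0.2 mM DPPH in ethanol, kept in the dark 30 min, absorbance read at 517 nm against an ethanol blank. L-ascorbic acid as positive control. Triplicate measurements; IC50 taken from the dose-response curve by linear regression interpolation.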

[2] = molecular target: T1, Tyrosinase (Agaricus bisporus) (UniProt O42713); assay: Inhibition of mushroom tyrosinase at 1 g/L using […] as substrate measured after 30 mins
T1 sequence (whole entry): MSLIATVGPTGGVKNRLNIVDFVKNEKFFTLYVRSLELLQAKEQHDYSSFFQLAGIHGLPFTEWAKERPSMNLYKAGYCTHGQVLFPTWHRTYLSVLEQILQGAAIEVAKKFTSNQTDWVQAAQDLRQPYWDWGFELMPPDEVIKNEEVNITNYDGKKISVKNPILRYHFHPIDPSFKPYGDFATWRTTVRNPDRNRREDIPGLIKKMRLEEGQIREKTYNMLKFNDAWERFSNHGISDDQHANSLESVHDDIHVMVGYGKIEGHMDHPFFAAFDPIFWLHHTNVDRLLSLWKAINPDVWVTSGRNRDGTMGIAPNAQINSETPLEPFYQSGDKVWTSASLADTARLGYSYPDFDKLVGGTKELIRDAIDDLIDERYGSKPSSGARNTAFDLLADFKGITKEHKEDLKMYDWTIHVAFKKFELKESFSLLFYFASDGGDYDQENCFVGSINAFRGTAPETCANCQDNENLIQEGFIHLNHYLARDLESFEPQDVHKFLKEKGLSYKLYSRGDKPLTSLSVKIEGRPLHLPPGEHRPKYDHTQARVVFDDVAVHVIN
Method in brief: (§1)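 Substrate L-tyrosine (0.507 g/L stock in HCl/0.2 M phosphate buffer pH 6.8). Inhibitor stock 1 g/L in DMSO, replaced by DMSO for the reference. Mushroom tyrosinase (200 U/mL stock in 0.2 M phosphate buffer pH 6.8) added last. Incubated 37 °C for 30 min, absorbance read at 475 nm. Percent inhibition from blank-corrected absorbances; triplicate; ferulic acid as positive control.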

[3] = Antioxidant activity assessed as hydroxyl radical scavenging activity incubated for 1 hr by spectrophotometric analysis; type: functional
Method in brief: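 Phenanthroline (0.75 mM in ethanol), 0.2 M phosphate buffer pH 7.4, sample in DMSO and 0.75 mM FeSO4 (1 mL each) mixed, then 1 mL 0.01% H2O2 added. Incubated 1 h at 37 °C in a water bath, absorbance read at 536 nm. Triplicate; IC50 (mM) by regression interpolation.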

Tyrosinase = molecular target: T2, Tyrosinase (Agaricus bisporus, UniProt O42713); assay: Inhibition of mushroom tyrosinase using […] as substrate measured after 30 mins; method in brief: as §1
T2 sequence (O42713 whole entry): T1 sequence (whole entry)

| IC50 [1] | inhibition [2] | IC50 [3] | IC50 (Tyrosinase) | SMILES |
| --- | --- | --- | --- | --- |
| 482 µM | Active | – | – | CCOC(=O)[C@H](C)NC(=O)/C=C/c1ccc(OC(C)=O)c(OC)c1 |
| 27.6 µM | – | 287 µM | – | O=C(O)/C=C/c1ccc(O)c(O)c1 [CAFFEIC ACID] |
| 28.6 µM | – | 373 µM | – | CCOC(=O)[C@H](CC(C)C)NC(=O)/C=C/c1ccc(O)c(O)c1 |
| 46.4 µM | Active | – | – | CCOC(=O)[C@H](C)NC(=O)/C=C/c1ccc(O)c(OC)c1 |
| > 500 µM | Active | – | – | CCOC(=O)[C@H](CC(C)C)NC(=O)/C=C/c1ccc(OC(C)=O)c(OC)c1 |
| – | – | – | < 0.18 µM | CCOC(=O)[C@H](Cc1ccccc1)NC(=O)/C=C/c1ccc(O)c(OC)c1 |
| 29.7 µM | – | 214 µM | – | CCOC(=O)[C@H](C)NC(=O)/C=C/c1ccc(O)c(O)c1 |
| > 500 µM | Active | – | – | COc1cc(/C=C/C(=O)O)ccc1OC(C)=O |
| 18.6 µM | – | 340 µM | – | CCOC(=O)CNC(=O)/C=C/c1ccc(O)c(O)c1 |
| 80.9 µM | – | 1620 µM | – | O=C1O[C@H]([C@@H](O)CO)C(O)=C1O [ASCORBIC ACID] |
| 33.2 µM | – | 292 µM | > 29 µM | CCOC(=O)[C@H](Cc1ccccc1)NC(=O)/C=C/c1ccc(O)c(O)c1 |
| 35.7 µM | Active | – | – | COc1cc(/C=C/C(=O)O)ccc1O [FERULATE] |
| 43.5 µM | – | 411 µM | – | CCOC(=O)[C@@H](NC(=O)/C=C/c1ccc(O)c(O)c1)[C@@H](C)CC |
| > 500 µM | Active | – | – | CCOC(=O)[C@@H](NC(=O)/C=C/c1ccc(OC(C)=O)c(OC)c1)C(C)C |
| 56.1 µM | Active | – | – | CCOC(=O)[C@H](CC(C)C)NC(=O)/C=C/c1ccc(O)c(OC)c1 |
| 59.6 µM | Active | – | – | CCOC(=O)[C@@H](NC(=O)/C=C/c1ccc(O)c(OC)c1)C(C)C |
| 19.6 µM | – | 348 µM | – | CCOC(=O)[C@@H](NC(=O)/C=C/c1ccc(O)c(O)c1)C(C)C |
